Assays:
Renin = molecular target: T1, Renin (Homo sapiens, UniProt P00797); experiment: Inhibition of purified human renal renin at pH 6.
T1 sequence (P00797 whole entry): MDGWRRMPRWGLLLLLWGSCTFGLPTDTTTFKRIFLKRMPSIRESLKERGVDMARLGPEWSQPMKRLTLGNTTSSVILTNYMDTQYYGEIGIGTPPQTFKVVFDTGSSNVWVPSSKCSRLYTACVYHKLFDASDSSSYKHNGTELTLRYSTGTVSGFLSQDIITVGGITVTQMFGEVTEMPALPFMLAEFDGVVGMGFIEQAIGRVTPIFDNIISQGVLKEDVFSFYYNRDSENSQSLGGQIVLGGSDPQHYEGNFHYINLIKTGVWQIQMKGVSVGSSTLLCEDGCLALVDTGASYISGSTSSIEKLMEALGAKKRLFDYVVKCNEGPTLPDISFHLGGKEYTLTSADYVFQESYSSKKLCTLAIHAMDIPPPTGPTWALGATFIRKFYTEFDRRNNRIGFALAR
Outline: (§1)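 Purified human renal renin enzyme assay at pH 6.0, following a previously described method. IC50 values were determined. Where IC50 exceeded 10^-6 M, no IC50 was determined and percent inhibition was reported at the stated concentration.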

Cathepsin D (Bos taurus) [1] = molecular target: T2, Cathepsin D (Bos taurus) (UniProt P80209); experiment: Tested for inhibition of Cathepsin D from bovine was determined at 10e-5 M
T2 sequence (whole entry): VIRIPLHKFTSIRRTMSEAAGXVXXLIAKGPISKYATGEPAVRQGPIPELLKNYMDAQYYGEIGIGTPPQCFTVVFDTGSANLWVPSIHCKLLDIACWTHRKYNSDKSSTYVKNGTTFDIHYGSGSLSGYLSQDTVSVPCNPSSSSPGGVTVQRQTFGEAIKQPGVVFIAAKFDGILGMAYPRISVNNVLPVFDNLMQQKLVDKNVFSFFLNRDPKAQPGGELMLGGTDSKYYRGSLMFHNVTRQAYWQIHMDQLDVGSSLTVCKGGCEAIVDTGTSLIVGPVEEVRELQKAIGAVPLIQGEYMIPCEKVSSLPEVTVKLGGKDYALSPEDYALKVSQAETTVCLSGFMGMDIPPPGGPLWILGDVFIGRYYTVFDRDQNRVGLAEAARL

Pepsin A (Sus scrofa) [2] = molecular target: Pepsin A (Sus scrofa) (UniProt P00791); experiment: In vitro inhibitory activity against porcine pepsin was determined at 10e-5 M
Renin (Homo sapiens) = molecular target: T3, Renin (Homo sapiens) (UniProt P00797); experiment: The compound was tested in vitro for inhibition of purified human renal renin at pH 6 and a concentration of 10e-6 M; outline: as §1
T3 sequence (whole entry): T1 sequence (P00797 whole entry)

Cathepsin D (Bos taurus) [3] = molecular target: T2, Cathepsin D (Bos taurus); experiment: Tested for inhibition of Cathepsin D from bovine at a concentration of 10e-5 M
Pepsin A (Sus scrofa) [4] = molecular target: Pepsin A (Sus scrofa) (UniProt P00791); experiment: Inhibitory activity against Porcine pepsin at a concentration of 10e-5 M

Chain of Pepsin A (Sus scrofa) (P00791 60-385 limits assumed): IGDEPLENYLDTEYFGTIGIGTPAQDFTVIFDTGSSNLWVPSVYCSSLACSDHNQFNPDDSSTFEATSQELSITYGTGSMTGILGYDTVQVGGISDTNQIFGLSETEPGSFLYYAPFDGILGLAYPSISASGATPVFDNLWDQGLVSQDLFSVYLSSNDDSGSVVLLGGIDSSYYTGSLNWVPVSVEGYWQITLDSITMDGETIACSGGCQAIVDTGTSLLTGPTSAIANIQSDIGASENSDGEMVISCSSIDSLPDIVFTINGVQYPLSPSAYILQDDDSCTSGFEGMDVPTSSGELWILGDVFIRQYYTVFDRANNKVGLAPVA

| IC50 (Renin) [nM] | SMILES | further results |
| --- | --- | --- |
| 350 | COP(=O)(O)C[C@H](O)[C@H](CC1CCCCC1)NC(=O)[C@H](CC(C)C)NC(=O)[C@H](Cc1ccccc1)NC(=O)OC(C)(C)C |  |
| 47 | COP(=O)(C[C@H](O)[C@H](CC1CCCCC1)NC(=O)[C@H](Cc1c[nH]cn1)NC(=O)[C@H](Cc1ccccc1)NC(=O)CC(C)(C)C)OC | inhibition (Cathepsin D (Bos taurus) [1]): 6%; inhibition (Pepsin A (Sus scrofa) [2]): 3% |
| 20 | COP(=O)(C[C@H](O)[C@H](CC1CCCCC1)NC(=O)[C@H](CC(C)C)NC(=O)[C@H](Cc1ccccc1)NC(=O)OC(C)(C)C)OC | inhibition (Cathepsin D (Bos taurus) [1]): 86%; inhibition (Pepsin A (Sus scrofa) [2]): 21% |
| 15000 | COP(=O)(CC(O)[C@H](Cc1ccccc1)NC(=O)[C@H](C)NC(=O)C(Cc1ccccc1)NC(=O)OC(C)(C)C)OC (stereo partly specified) |  |
| 1500 | COP(=O)(C[C@H](O)[C@H](Cc1ccccc1)NC(=O)[C@H](Cc1c[nH]cn1)NC(=O)[C@H](Cc1ccccc1)NC(=O)OC(C)(C)C)OC |  |
| 39 | COP(=O)(C[C@H](O)[C@H](CC1CCCCC1)NC(=O)[C@H](Cc1c[nH]cn1)NC(=O)[C@H](Cc1ccccc1)NC(=O)OC(C)(C)C)OC |  |
| 5100 | COP(=O)(C[C@H](O)[C@H](CC(C)C)NC(=O)[C@H](Cc1c[nH]cn1)NC(=O)[C@H](Cc1ccccc1)NC(=O)OC(C)(C)C)OC |  |
| 4000 | COP(=O)(C[C@@H](O)[C@H](Cc1ccccc1)NC(=O)[C@H](Cc1c[nH]cn1)NC(=O)[C@H](Cc1ccccc1)NC(=O)OC(C)(C)C)OC |  |
| 90 | COP(=O)(C[C@@H](O)[C@H](CC1CCCCC1)NC(=O)[C@H](Cc1c[nH]cn1)NC(=O)[C@H](Cc1ccccc1)NC(=O)OC(C)(C)C)OC |  |

Continued, molecule first:

| SMILES | IC50 (Renin) [nM] | further results |
| --- | --- | --- |
| CCCCOP(=O)(C[C@H](O)[C@H](CC1CCCCC1)NC(=O)[C@H](Cc1c[nH]cn1)NC(=O)[C@H](Cc1ccccc1)NC(=O)OC(C)(C)C)OCCCC | 400 |  |
| CCOC(=O)N[C@@H](Cc1ccccc1)C(=O)N[C@@H](Cc1c[nH]cn1)C(=O)N[C@@H](CC1CCCCC1)[C@@H](O)CP(=O)(OC)OC | 50 | inhibition (Cathepsin D (Bos taurus) [1]): 0%; inhibition (Pepsin A (Sus scrofa) [2]): 4% |
| CC(C)(C)OC(=O)N[C@@H](Cc1ccccc1)C(=O)N[C@@H](Cc1c[nH]cn1)C(=O)N[C@@H](CC1CCCCC1)[C@@H](O)CP(C)(C)=O (stereo in doubt; 23) |  | inhibition (Renin (Homo sapiens)): 24% |
| CC(C)(C)OC(=O)N[C@@H](Cc1ccccc1)C(=O)N[C@@H](Cc1c[nH]cn1)C(=O)N[C@@H](CC1CCCCC1)[C@@H](O)CP(C)(C)=O (stereo in doubt; 24) |  | inhibition (Renin (Homo sapiens)): 49% |
| CCOP(=O)(C[C@H](O)[C@H](CC1CCCCC1)NC(=O)[C@H](Cc1c[nH]cn1)NC(=O)[C@H](Cc1ccccc1)NC(=O)OC(C)(C)C)OCC | 72 | inhibition (Cathepsin D (Bos taurus) [3]): 0%; inhibition (Pepsin A (Sus scrofa) [4]): 0% |
| CC(C)(C)OC(=O)N[C@@H](Cc1ccccc1)C(=O)N[C@@H](Cc1c[nH]cn1)C(=O)N[C@@H](CC1CCCCC1)[C@@H](O)CP1(=O)OCCCO1 | 80 | inhibition (Cathepsin D (Bos taurus) [1]): 0%; inhibition (Pepsin A (Sus scrofa) [2]): 2% |
| CC(C)OP(=O)(C[C@H](O)[C@H](CC1CCCCC1)NC(=O)[C@H](Cc1c[nH]cn1)NC(=O)[C@H](Cc1ccccc1)NC(=O)OC(C)(C)C)OC(C)C | 1500 |  |

Reference: ChEMBL document CHEMBL1125041, “New inhibitors of renin that contain novel phosphostatine Leu-Val replacements” (J Med Chem, 1990)
